Calls of active or inactive are those of the source. No cut-off for these calls is given here.
Assays:
RAW264.7 [1] = experiment: Upregulation of A20 protein expression in wild type mouse RAW264.7 cells after 3 hrs by Western blot analysis; assay type: functional, cell-based
Summary of the method: (§1)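 Macrophages left untreated, given a scrambled (SC) peptide as negative control, or treated with low (10 µg/ml) or high (100 µg/ml) MDP for 3 h. Whole-cell and nuclear protein fractions prepared with Hepes pH 7.9 buffers and probed by Western blot for A20, AP1, MyD88 or NFκB. Triplicate assays.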

RAW264.7 [2] = experiment: Downregulation of Porphyromonas gingivalis-induced TNF-alpha protein expression in wild type mouse RAW264.7 cells at 10 to 200 ug/ml after 3 hrs by ELISA; assay type: functional, cell-based
Summary of the method: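 Macrophages left untreated, given P. gingivalis alone or test agent alone as controls, or co-treated with P. gingivalis plus 10, 100 or 200 µg/ml for 3 h. TNF-α in culture supernatant measured by ELISA kit; mean ± S.E.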

RAW264.7 [3] = experiment: Upregulation of AP1 protein expression in wild type mouse RAW264.7 cells after 3 hrs by Western blot analysis; assay type: functional, cell-based; summary of the method: as §1
RAW264.7 [4] = experiment: Downregulation of Porphyromonas gingivalis-induced NFkappaB mRNA expression in wild type mouse RAW264.7 cells at 100 ug/ml after 3 hrs by RT-PCR analysis; assay type: functional, cell-based
Summary of the method: (§2)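 Macrophages in RPMI 1640 with 10% FBS, 37 °C, 5% CO2, left untreated, given P. gingivalis alone or test agent alone as controls, or co-treated with P. gingivalis plus 10, 100 or 200 µg/ml for 3 h. Total RNA analysed by real-time RT-PCR (SYBR Green) for NFkB, RIP2 or NOD2, normalized to GAPDH; mean ± S.E.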

Mus musculus [5] = experiment: Antiinflammatory activity in wild type C57BL/6 mouse assessed as reduction of Porphyromonas gingivalis-induced septic shock at 2 to 8 mg/kg, ip; assay type: functional, organism-based
RAW264.7 [6] = experiment: Downregulation of Porphyromonas gingivalis-induced NOD2 mRNA expression in wild type mouse RAW264.7 cells at 100 ug/ml after 3 hrs by RT-PCR analysis; assay type: functional, cell-based; summary of the method: as §2
RAW264.7 [7] = experiment: Downregulation of Porphyromonas gingivalis-induced RIP2 mRNA expression in wild type mouse RAW264.7 cells at 100 ug/ml after 3 hrs by RT-PCR analysis; assay type: functional, cell-based; summary of the method: as §2
Peritoneal macrophage [8] = experiment: Effect on Porphyromonas gingivalis-induced TNFalpha expression in wild type mouse primary peritoneal macrophages at 100 ug/ml after 3 hrs by ELISA relative to control; assay type: functional
Summary of the method: (§3)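 Primary peritoneal macrophages from C57BL/6 mice cultured in RPMI 1640 with 10% FBS. Cells left untreated, given 10, 100 or 1,000 µg/ml MDP alone, given P. gingivalis alone, or co-treated with P. gingivalis plus 10, 100 or 1,000 µg/ml MDP for 3 h. TNF-α in conditioned medium measured by ELISA; mean ± S.E.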

[9] = Cytotoxicity against wild type mouse RAW264.7 cells assessed as survival rate at 10 ug/ml measured for 24 hrs by trypan blue assay relative to control; assay type: cell-based; details: wild type RAW264.7 cells, read-out: Survival
Summary of the method: (§4)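 WT mouse macrophages in RPMI 1640 with 10% FBS (37 °C, 5% CO2) were exposed to MDP for 0, 2, 4, 8, 12, 16, 18 or 24 h, then harvested with trypsin. Viability was counted by Trypan blue exclusion and expressed relative to 0 µg/ml MDP at 24 h (set as 100%). Done in triplicate; mean ± S.E.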

RAW264.7 [10] = experiment: Effect on NFkappaB protein level in wild type mouse RAW264.7 cells at 10 ug/ml after 3 hrs by Western blot analysis relative to SC peptide; assay type: functional; summary of the method: as §1
RAW264.7 [11] = experiment: Effect on AP1 protein level in wild type mouse RAW264.7 cells at 100 ug/ml after 3 hrs by Western blot analysis relative to SC peptide; assay type: functional; summary of the method: as §1
RAW264.7 [12] = experiment: Effect on Porphyromonas gingivalis-induced NOD2 mRNA level in wild type mouse RAW264.7 cells at 100 ug/ml after 3 hrs by RT-PCR analysis relative to control; assay type: functional
Summary of the method: (§5)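 Macrophages left untreated (negative control), given P. gingivalis alone (positive control), or co-treated with P. gingivalis plus low (10 µg/ml) or high (100 µg/ml) MDP for 3 h. Total mRNA analysed by real-time RT-PCR for NOD2, RIP2 or A20, normalized to GAPDH. NOD2/RIP2 expressed relative to P. gingivalis alone (100%); A20 relative to the low-dose treatment (100%). Triplicates, mean ± SEM.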

RAW264.7 [13] = experiment: Effect on A20 mRNA level in wild type mouse RAW264.7 cells at 100 ug/ml after 3 hrs by RT-PCR analysis relative to control; assay type: functional; summary of the method: as §5
RAW264.7 [14] = experiment: Effect on MyD88 protein level in wild type mouse RAW264.7 cells at 100 ug/ml after 3 hrs by Western blot analysis relative to SC peptide; assay type: functional; summary of the method: as §1
RAW264.7 [15] = experiment: Upregulation of Porphyromonas gingivalis-induced p53 protein level in wild type mouse RAW264.7 cells at 10 to 1000 ug/ml after 3 hrs by Western blot analysis; assay type: functional, cell-based
Summary of the method: (§6)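 Macrophages treated with MDP at 0, 10, 100 or 1,000 µg/ml, alone or together with P. gingivalis, for 3 h. Total protein probed by Western blot for p21 or p53, with actin as loading control. Triplicate assays.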

[16] = Cytotoxicity against wild type mouse RAW264.7 cells assessed as survival rate at 1 mg/ml measured for 24 hrs by trypan blue assay relative to control; assay type: cell-based; details: wild type RAW264.7 cells, read-out: Survival; summary of the method: as §4
RAW264.7 [17] = experiment: Upregulation of Porphyromonas gingivalis-induced p21 protein level in wild type mouse RAW264.7 cells at 10 to 1000 ug/ml after 3 hrs by Western blot analysis; assay type: functional, cell-based; summary of the method: as §6
[18] = Toxicity in Porphyromonas gingivalis-induced wild type C57BL/6 mouse septic shock model assessed as mortality at 2 mg/kg, ip; assay type: organism-based; details: in vivo
Summary of the method: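 Mice were 8–10-week-old WT C57BL/6, kept specific pathogen-free. They received a single i.p. co-injection of P. gingivalis (1 × 10^8/kg) plus MDP at 2 mg/kg (50 µg/mouse). Controls were DMSO alone or P. gingivalis alone. Animals were watched continuously for endotoxic response for 2 h after injection; n = 3 per group.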

RAW264.7 [19] = experiment: Effect on Porphyromonas gingivalis-induced NOD2 mRNA level in wild type mouse RAW264.7 cells at 10 ug/ml after 3 hrs by RT-PCR analysis relative to control; assay type: functional; summary of the method: as §5
RAW264.7 [20] = experiment: Effect on A20 protein level in wild type mouse RAW264.7 cells at 100 ug/ml after 3 hrs by Western blot analysis relative to SC peptide; assay type: functional; summary of the method: as §1
RAW264.7 [21] = experiment: Effect on MyD88 protein level in wild type mouse RAW264.7 cells at 10 ug/ml after 3 hrs by Western blot analysis relative to SC peptide; assay type: functional; summary of the method: as §1
RAW264.7 [22] = experiment: Upregulation of A20 mRNA level in wild type mouse RAW264.7 cells at 100 ug/ml after 3 hrs by RT-PCR analysis relative to control; assay type: functional; summary of the method: as §5
RAW264.7 [23] = experiment: Effect on Porphyromonas gingivalis-induced RIP2 mRNA level in wild type mouse RAW264.7 cells at 10 ug/ml after 3 hrs by RT-PCR analysis relative to control; assay type: functional; summary of the method: as §5
RAW264.7 [24] = experiment: Effect on AP1 protein level in wild type mouse RAW264.7 cells at 10 ug/ml after 3 hrs by Western blot analysis relative to SC peptide; assay type: functional; summary of the method: as §1
Peritoneal macrophage [25] = experiment: Effect on Porphyromonas gingivalis-induced TNFalpha expression in wild type mouse primary peritoneal macrophages at 1 mg/ml after 3 hrs by ELISA relative to control; assay type: functional; summary of the method: as §3
RAW264.7 [26] = experiment: Upregulation of A20 promoter DNA level in wild type mouse RAW264.7 cells at 100 ug/ml after 3 hrs by ChIP assay; assay type: functional, cell-based
Summary of the method: (§7)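 RAW264.7 cells treated with low (10 µg/ml) or high (100 µg/ml) MDP for 3 h, or transfected overnight with 1 µg AP1 cDNA as comparator. 10 µg nuclear extract from cross-linked cells immunoprecipitated with 1 µg anti-AP1 antibody or normal mouse IgG at 4 °C for 4 h; A20 promoter and GAPDH fragments amplified by PCR from input and IPs. Triplicates.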

RAW264.7 [27] = experiment: Effect on A20 mRNA level in wild type mouse RAW264.7 cells at 10 ug/ml after 3 hrs by RT-PCR analysis relative to control; assay type: functional; summary of the method: as §5
Mus musculus [28] = experiment: Antiinflammatory activity in wild type C57BL/6 mouse assessed as reduction of Porphyromonas gingivalis-induced septic shock at 8 mg/kg, ip; assay type: functional, organism-based
RAW264.7 [29] = experiment: Effect on Porphyromonas gingivalis-induced RIP2 mRNA level in wild type mouse RAW264.7 cells at 100 ug/ml after 3 hrs by RT-PCR analysis relative to control; assay type: functional; summary of the method: as §5
[30] = Cytotoxicity against wild type mouse RAW264.7 cells assessed as survival rate at 100 ug/ml measured for 24 hrs by trypan blue assay relative to control; assay type: cell-based; details: wild type RAW264.7 cells, read-out: Survival; summary of the method: as §4
Peritoneal macrophage [31] = experiment: Effect on Porphyromonas gingivalis-induced TNFalpha expression in wild type mouse primary peritoneal macrophages at 10 ug/ml after 3 hrs by ELISA relative to control; assay type: functional; summary of the method: as §3
RAW264.7 [32] = experiment: Upregulation of A20 promoter DNA level in wild type mouse RAW264.7 cells at 10 ug/ml after 3 hrs by ChIP assay; assay type: functional, cell-based; summary of the method: as §7
RAW264.7 [33] = experiment: Effect on NFkappaB protein level in wild type mouse RAW264.7 cells at 100 ug/ml after 3 hrs by Western blot analysis relative to SC peptide; assay type: functional; summary of the method: as §1
RAW264.7 [34] = experiment: Effect on A20 protein level in wild type mouse RAW264.7 cells at 10 ug/ml after 3 hrs by Western blot analysis relative to SC peptide; assay type: functional; summary of the method: as §1

CC(=O)N[C@H]1[C@@H](OCc2ccccc2)O[C@@H]2COC(C)(C)O[C@H]2[C@@H]1O[C@H](C)C(=O)N[C@@H](C)C(=O)N[C@H](CCC(=O)OCc1ccccc1)C(N)=O
Activity (RAW264.7 [1]): Active
Activity (RAW264.7 [2]): Active
Activity (RAW264.7 [3]): Active
Activity (RAW264.7 [4]): Active
Activity (Mus musculus [5]): Active
Activity (RAW264.7 [6]): Active
Activity (RAW264.7 [7]): Active

CC(=O)N[C@H]1C(O)O[C@H](CO)[C@@H](O)[C@@H]1O[C@H](C)C(=O)N[C@@H](C)C(=O)N[C@H](CCC(=O)O)C(N)=O (some centres not stated) [MURAMYL DIPEPTIDE]
Activity (Peritoneal macrophage [8]): 84%
viability at 24 h, 10 ug/ml [9]: 92%
Activity (RAW264.7 [10]): 388%
Activity (RAW264.7 [11]): 282%
Activity (RAW264.7 [12]): 95%
Activity (RAW264.7 [13]): 565%
Activity (RAW264.7 [14]): 144%
Activity (RAW264.7 [15]): inactive
viability at 24 h, 1 mg/ml [16]: 88%
Activity (RAW264.7 [17]): inactive
Activity [18]: Toxic
Activity (RAW264.7 [1]): Active
Activity (RAW264.7 [19]): 136%
Activity (RAW264.7 [20]): 236%
Activity (RAW264.7 [21]): 274%
fold change (FC) (RAW264.7 [22]): 5.6
Activity (RAW264.7 [2]): Active
Activity (RAW264.7 [3]): Active
Activity (RAW264.7 [23]): 103%
Activity (RAW264.7 [24]): 135%
Activity (Peritoneal macrophage [25]): 62%
Activity (RAW264.7 [26]): Active
Activity (RAW264.7 [27]): 117%
Activity (Mus musculus [28]): Active
Activity (RAW264.7 [29]): 104%
viability at 24 h, 100 ug/ml [30]: 89%
Activity (Peritoneal macrophage [31]): 129%
Activity (RAW264.7 [32]): inactive
Activity (RAW264.7 [33]): 142%
Activity (RAW264.7 [34]): 106%

Reference: ChEMBL document CHEMBL4425131, “Convergent Synthesis of Novel Muramyl Dipeptide Analogues: Inhibition of Porphyromonas gingivalis-Induced Pro-inflammatory Effects by High Doses of Muramyl Dipeptide” (J Med Chem, 2016)
